KLK7 zymogen act = activates the human kallikrein-7 zymogen; AID 652039; P49862; activation, % at 7 µM; purified proKLK7, EDANS-DABCYL substrate fluorescence; 100% is mature enzyme control, 0% vehicle; actives 0.9% (n = 370,000);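 active means activation above the mean of all tested compounds plus 3 SD, computed per campaign excluding outliers beyond control limits, cut at about 13% in these data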
CRFBP-R2 agonist = CRF-BP/CRF-R2 complex agonism; HEK293 CRF-R2/CRF-BP, calcium dye fluorescence (FLIPR); percent of saturating CRF peptide response; activation, % at 13.2 µM; actives 0.46% (n = 350,000);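 active means activation of at least 50%, plus an integration ratio under a set limit after plate pattern correction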;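 further: plate controls were neutral control wells without compound for no effect and CRF at EC100 for full effect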
CRFR2-BP antag = antagonists of CRF-binding protein/CRF-R2 receptor complex | HEK293 CRF-R2/CRF-BP, CRF-induced calcium fluorescence | inhibition, % at 11.8 µM | actives 0.59% (n = 350,000) | AID 588475;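 active means inhibition of the ligand-induced calcium signal above about 50% at the single tested concentration, limit read from the data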
DDE Tn6 FP inh = disrupts Tn6 cyclic peptide binding to fibrin D-Dimer-E complex; Fibrin DD(E) TRITC-Tn6 fluorescence polarization displacement; inhibition, % at 8.3 µM; actives 0.21% (n = 370,000); AID 720509;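 active means inhibition above a per-campaign cutoff: mean of compounds within control limits plus 3 SD, cut at about 15% in these data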;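 further: 0% = median of all compound wells on the plate and 100% = blocking peptide control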
CendR NRP1 mod = modulators of CendR peptide binding to human neuropilin-1; O14786; FAM-RPARPAR peptide binding to NRP-1, fluorescence polarization; inhibition, % at 25 µM; actives 0.85% (n = 360,000); AID 602438;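 active means inhibition or corrected inhibition above about 18%, plus a signal ratio from 0.5 to 1.5, limit read from the data, passing the limit was not always enough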
Target sequence (O14786 whole entry, looked up): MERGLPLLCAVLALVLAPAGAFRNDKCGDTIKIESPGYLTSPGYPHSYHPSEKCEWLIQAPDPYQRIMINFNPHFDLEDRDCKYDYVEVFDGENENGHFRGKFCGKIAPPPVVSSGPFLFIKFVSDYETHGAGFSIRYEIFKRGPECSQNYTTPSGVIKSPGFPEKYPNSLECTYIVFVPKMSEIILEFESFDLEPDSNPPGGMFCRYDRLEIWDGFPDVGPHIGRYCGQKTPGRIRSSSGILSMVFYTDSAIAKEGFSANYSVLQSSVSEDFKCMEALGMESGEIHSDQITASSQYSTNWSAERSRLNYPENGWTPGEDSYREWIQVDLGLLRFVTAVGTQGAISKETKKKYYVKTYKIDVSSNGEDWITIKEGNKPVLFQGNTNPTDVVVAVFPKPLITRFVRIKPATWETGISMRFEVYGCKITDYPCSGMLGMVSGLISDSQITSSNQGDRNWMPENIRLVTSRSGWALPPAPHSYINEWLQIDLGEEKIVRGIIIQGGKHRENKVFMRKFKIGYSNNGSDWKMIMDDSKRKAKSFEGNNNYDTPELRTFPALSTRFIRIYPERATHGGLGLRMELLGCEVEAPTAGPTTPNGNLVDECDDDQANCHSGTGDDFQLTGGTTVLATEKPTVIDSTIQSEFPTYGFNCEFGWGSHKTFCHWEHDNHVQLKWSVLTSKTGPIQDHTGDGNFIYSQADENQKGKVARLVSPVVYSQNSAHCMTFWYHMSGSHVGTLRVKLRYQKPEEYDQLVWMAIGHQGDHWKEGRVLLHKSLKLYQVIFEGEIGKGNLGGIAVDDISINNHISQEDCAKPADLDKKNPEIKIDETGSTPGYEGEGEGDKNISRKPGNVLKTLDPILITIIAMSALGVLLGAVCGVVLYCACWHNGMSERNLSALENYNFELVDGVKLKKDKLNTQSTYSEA
DDE Tn7 FP inh = inhibitors of Tn7 peptide binding to human fibrin DD(E); FP displacement of FITC-Tn7 peptide from fibrin DD(E); 0% = median of compound wells per plate; actives 0.13% (n = 370,000); AID 720508; inhibition, % at 8.3 µM; P02675;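 active means inhibition above the mean of compounds falling within the control limits plus 3 SD of them, cut at about 14% in these data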;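 further: 0% = plate median of compound wells and 100% = 10 µM Aha-Tn7 peptide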
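Also added: labelled Tn7 tracer, 0.1 µM; Assay system: human fibrin DD(E) protein; Amount: 2 µM fibrin DD(E); Schedule: 10 min compound pre-incubation, 3 h probe incubation at room temperature; Repeats: one replicate per compound; Read-out basis: percent inhibition; Measured by: fluorescence polarization of the labelled Tn7 tracer.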
Numbers without * were called inactive; · = no result shown; ! = not confirmed by another sample. The list is not random: actives were taken first. Their share in the collection is about 2.9%.

SMILES	KLK7 zymogen act	CRFBP-R2 agonist	CRFR2-BP antag	DDE Tn6 FP inh	CendR NRP1 mod	DDE Tn7 FP inh
CCCC[C@H]1C2CC(OC(=O)NCCCc3ccccc3)C(C2)[C@H]2CCCCN21 (stereo partly drawn)	0.0	·	·	5.1	·	-0.8
Cc1ccc2c(c1)C(C)CC(C)(C)N2C(=O)CN1CCN(C)CC1 (stereo not drawn)	0.3	-2.9	68.0*	2.8	-0.1	-3.9
Cc1nc2ccc(NC(=O)[C@H](C)N3C(=O)C4CC=CCC4C3=O)cc2s1 (stereo partly drawn)	0.3	-0.5	7.5	3.7	18.9*	0.6
O=C(CCNC(=O)c1ccc(Cl)cc1)NN1C(=O)NC2(CCCCC2)C1=O	-0.4	-0.5	1.3	1.5	20.0*	-5.5
CN(C)c1c([N+](=O)[O-])ncn1C	-0.7	0.3	53.7*	-10.4	-4.4	-0.5
CCOC(=O)N1C(=O)C[C@](Sc2ccc(OC)cc2)(C(=O)N2CCN(C(C)=O)CC2)[C@H]1c1ccc(OC)cc1	0.0	·	·	-2.2	·	-5.9
Cn1c(SCC(=O)Nc2ccc(F)cc2)nc2c(c1=O)SCC2	0.0	0.9	-1.4	-7.6	24.3*	-4.3
CC(C)=CCNc1ncnc2c1c(C#N)cn2C1OC(CO)C(O)C1O (stereo not drawn)	0.0	-2.4	31.0	6.3	26.2*	1.2
O=C(O)C(Cc1ccccc1)N1C(=O)/C(=C/c2cccnc2)SC1=S (stereo not drawn)	-0.1	-0.7	10.6	-1.4	-9.3	0.1
O=C(Cc1ccccc1)NCC(=O)OC(c1ccccc1)c1ccccc1	1.0	-1.1	81.8*	-3.8	5.2	0.2
COc1ccccc1NC(=O)OC1CC2CC1[C@H]1CCCCN1[C@H]2C (stereo partly drawn)	0.5	·	·	-4.7	·	9.9
Cc1ccccc1CN1CCCCC(NC(=O)c2ccc(-c3ccccc3)cc2)C1=O (stereo not drawn)	-0.1	·	·	-10.1	·	2.2
O=C1/C(=C\c2cccc(O)c2O)SC(=S)N1Cc1ccccc1	-0.6	-0.9	-27.9	1.5	0.3	-1.2
Nc1sc2c(c1C(=O)NCCc1ccccc1)CCCC2	-0.8	·	·	27.9*	-21.8	-0.9
CC1=NOC(=O)/C1=C\c1ccc(-c2cccc(Cl)c2)o1	·	63.6*	-43.5	·	-103.5	·
COc1cccc2c(=O)n(CC(=O)N3CCc4ccccc43)ccc12	0.1	71.9*	-54.9	-1.0	-8.6	-5.3
Cc1ccc(C)c(N2C(=O)c3ccc(C(=O)Nc4ccccn4)cc3C2=O)c1	-0.8	-1.3	-5.4	-13.2	22.2*	-1.5
COCCn1c(COc2cccc(OC)c2)nnc1SCC(=O)NC1CCCC1	-0.1	-1.2	0.7	-7.9	10.8	10.6
N#CC1(C#N)C(C(N)=O)C1c1ccccc1 (stereo not drawn)	0.4	-0.7	-18.4	6.7	-54.0	7.2
O=C(CN1C(=O)C2(OCCCO2)c2ccccc21)NCc1ccccc1Cl	0.0	·	·	-5.1	·	3.8
CN(CCCOc1ccccc1Br)Cc1ccccc1	-0.1	-0.2	-18.6	-5.1	-7.2	3.2
Cc1cc(/C=C2/C(=N)N3C(=NC2=O)SN=C3S(C)(=O)=O)c(C)n1-c1ccc(F)cc1	1.2	2.9	25.0	-7.9	-8.0	-1.1
CCOC(=O)[C@]12CCCCC/C=C\1N(Cc1ccc(OC)cc1)C(=O)[C@H]2CC(=O)NCC12CC3CC(CC(C3)C1)C2	0.0	·	·	-3.4	·	0.4
Cn1c(=O)c2cc3c(nc2n(C)c1=O)CC(c1ccccc1)CC3=O (stereo not drawn)	0.4	-4.6	67.3*	-0.2	-6.0	-4.4
Cc1cccc(-c2cccc3c4c([nH]c23)[C@@H]2C[C@H](N(C)C(=O)NC3CCCCC3)[C@H]([C@H](C)O)CN2CC4)c1	0.0	·	·	0.9	·	-8.0
SMILES	KLK7 zymogen act	CRFBP-R2 agonist	CRFR2-BP antag	DDE Tn6 FP inh	CendR NRP1 mod	DDE Tn7 FP inh
CCC(C)[C@H](NC(=O)Nc1cccc(Cl)c1)C(=O)O (stereo partly drawn)	0.4	-1.1	-15.8	-7.2	19.8*	5.4
Cc1ccc2c(c1)C1CS(=O)(=O)N(C3CCCC3)C(=O)N1C2 (stereo not drawn)	-0.1	·	·	0.8	·	-2.0
CN(C(=O)c1ccccn1)c1nnc(-c2cnccn2)s1	9.4	2.1	-9.0	-0.6	12.1	0.4
NC(=S)N=Nc1c(O)cc(O)c2[nH]c(=O)ccc12	0.0	-3.1	14.6	-6.1	41.6*	-0.6
Cc1[nH]c2ccccc2c1CCN(Cc1cccs1)C(=O)Nc1cccc2c1OCO2	0.0	·	·	1.0	·	-5.4
O=C(Cc1ccccc1)NCCCc1ccccc1	-0.4	-0.8	-7.0	1.4	2.7	2.2
COc1ccc(-c2noc(CCC(=O)NCc3cc(Br)ccc3OC)n2)cc1	0.4	-1.4	-3.3	0.8	-9.2	-0.7
COC(=O)[C@]12C[C@H](CC(=O)NCCCN3CCCC3=O)C(=O)N(Cc3ccc(Cl)cc3Cl)C1=C[C@H](COCc1ccccc1)O[C@@H]2C	0.9	·	·	-3.2	·	-0.2
CCOc1ccc(-n2c(SCC(=O)NCc3ccco3)nc3c([nH]c4ccccc43)c2=O)cc1	-1.2	0.3	78.0*	1.5	-3.5	-1.0
CCCCNC(=O)CCc1nc2cccnc2n1Cc1ccc(OC)cc1	0.1	-2.3	69.0*	-6.9	5.5	-2.2
N#Cc1c(-c2ccco2)nc(NCC2CCCO2)[nH]c1=O (stereo not drawn)	0.2	-1.7	-3.1	0.2	26.8*	-0.1
COC/C=C/C1=CC2=CC(=O)C(C)(OC(=O)c3cnc4ccccc4n3)C(=O)C2=CN1CCCOC(C)C (stereo not drawn)	1.6	1.9	6.6	-1.0	43.5*	-5.4
NCc1cc2c3c(c1)CCCN3CCC2	-0.6	0.8	-9.9	-3.3	39.8*	-0.3
COCCn1c(-c2ccsc2)nc2c1c(=O)[nH]c(=O)n2CC(C)C	0.3	47.8	51.2*	-4.0	1.6	-0.6
Cc1ccc(C(=O)N/N=C\c2ccccn2)cn1	1.2	2.1	113.4*	5.3	11.5	2.6
O=C(NCc1nnnn1-c1ccc(Cl)cc1)C1CC(=O)N(c2ccc(F)cc2)C1 (stereo not drawn)	-0.2	-0.5	23.3	-9.6	-8.2	2.3
COc1ccccc1NC(=O)CCSc1nnnn1C	-0.4	120.8*	-143.7	11.0	4.4	1.6
